Assay results published in ChEMBL document CHEMBL4364345, “Synthesis and evaluation of 1,3,4-oxadiazole derivatives for development as broad-spectrum antibiotics” (Bioorg Med Chem, 2019).
In brackets after ≈: the same amount, converted by molar mass.

What was measured:
PC-3 = assay: Cytotoxicity against human PC3 cells assessed as decrease in cell viability in MTT assay; format: cell-based
Method in brief: (§1)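 Cell viability was measured by MTT on a robotic screening platform. Residual viability was expressed as a percentage of the mean viable cells in DMSO-treated controls. Under 25-30% viability was considered cytotoxic, and IC50 values were derived.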

NCI-H727 = assay: Cytotoxicity against human NCI-H727 cells assessed as decrease in cell viability in MTT assay; format: cell-based; method in brief: as §1
MDA-MB-231 = assay: Cytotoxicity against human MDA-MB-231 cells assessed as decrease in cell viability in MTT assay; format: cell-based; method in brief: as §1
Staphylococcus aureus [1] = assay: Antimicrobial activity against Staphylococcus aureus ATCC 29213 at 50 ug/disk incubated for 20 +/- 4 hrs by agar disk diffusion method; format: functional; conditions: read-out: DIZ
Method in brief: (§2)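 Agar disk diffusion on Mueller-Hinton agar swab-seeded from a 0.5 McFarland inoculum (about 10^8 CFU/ml). Cellulose discs got 50 μg compound (10 μl of 5 g/L in DMSO); a 10 μL DMSO disc was the control. Incubated aerobically at 35 ± 2 °C for 20 ± 4 h, then growth-inhibition diameters measured.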

Staphylococcus aureus [2] = assay: Antimicrobial activity against Staphylococcus aureus ATCC 29213 by broth microdilution method; format: functional
Method in brief: (§3)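 MICs were set by broth microdilution following EUCAST guidelines, from three independent experiments reported as values or ranges. MICs were measured only where disk-diffusion inhibition diameters were 9 mm or more.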

[3] = test system: Staphylococcus epidermidis; assay: Antimicrobial activity against Staphylococcus epidermidis clinical isolate by broth microdilution method; format: functional; method in brief: as §3
[4] = test system: Mycolicibacterium fortuitum; assay: Antimicrobial activity against Mycobacterium fortuitum clinical isolate by broth microdilution method; format: functional; method in brief: as §3
Escherichia coli [5] = assay: Antimicrobial activity against Escherichia coli BW25113 at 10 mM/disk incubated for 20 +/- 4 hrs by agar disk diffusion method; format: functional; conditions: read-out: DIZ
[6] = test system: Mycobacteroides abscessus; assay: Antimicrobial activity against Mycobacterium abscessus clinical isolate at 50 ug/disk incubated for 4 days by agar disk diffusion method; format: functional; conditions: 96 h, read-out: DIZ
Method in brief: (§4)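 On MH agar with 5% horse blood, a 0.5 McFarland inoculum was swabbed and discs with 50 μg compound (from 5 g/L in DMSO) were laid down, alongside a DMSO control disc. Incubation was humid and aerobic at 35 ± 2 °C for 4 days, then growth-inhibition diameters were measured.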

Enterobacter cloacae = assay: Antimicrobial activity against Enterobacter cloacae clinical isolate at 50 ug/disk incubated for 20 +/- 4 hrs by agar disk diffusion method; format: functional; conditions: read-out: DIZ; method in brief: as §2
Escherichia coli [7] = assay: Antimicrobial activity against Escherichia coli clinical isolate at 50 ug/disk incubated for 20 +/- 4 hrs by agar disk diffusion method; format: functional; conditions: read-out: DIZ; method in brief: as §2
Enterococcus faecalis [8] = assay: Antimicrobial activity against Enterococcus faecalis ATCC 29212 at 50 ug/disk incubated for 20 +/- 4 hrs by agar disk diffusion method; format: functional; conditions: read-out: DIZ; method in brief: as §2
Listeria monocytogenes [9] = assay: Synergistic antimicrobial activity against Listeria monocytogenes clinical isolate assessed as DIZ at 50 ug/disk incubated for 20 +/- 4 hrs in presence of moxalactam by agar disk diffusion method (reference value: 13 millimeter); format: functional; conditions: read-out: DIZ
Escherichia coli [10] = assay: Antimicrobial activity against Escherichia coli BW25113 by broth microdilution method; format: functional
Method in brief: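 MIC by broth microdilution per EUCAST guidelines, in E. coli BW25113 and its previously described deletion derivative.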

Escherichia coli [11] = assay: Antimicrobial activity against Escherichia coli ATCC 25922 at 50 ug/disk incubated for 20 +/- 4 hrs by agar disk diffusion method; format: functional; conditions: read-out: DIZ; method in brief: as §2
[12] = test system: Staphylococcus epidermidis; assay: Antimicrobial activity against Staphylococcus epidermidis clinical isolate at 50 ug/disk incubated for 20 +/- 4 hrs by agar disk diffusion method; format: functional; conditions: read-out: DIZ; method in brief: as §2
[13] = test system: Mycolicibacterium fortuitum; assay: Antimicrobial activity against Mycobacterium fortuitum clinical isolate at 50 ug/disk incubated for 4 days by agar disk diffusion method; format: functional; conditions: 96 h, read-out: DIZ; method in brief: as §4
[14] = Cytotoxicity against human NHFB cells assessed as decrease in cell viability in MTT assay; format: cell-based; method in brief: as §1
Enterococcus faecium = assay: Antimicrobial activity against Enterococcus faecium AUS0004 at 50 ug/disk incubated for 20 +/- 4 hrs by agar disk diffusion method; format: functional; conditions: read-out: DIZ; method in brief: as §2
Bacillus subtilis = assay: Antimicrobial activity against Bacillus subtilis clinical isolate at 50 ug/disk incubated for 20 +/- 4 hrs by agar disk diffusion method; format: functional; conditions: read-out: DIZ; method in brief: as §2
Streptococcus pyogenes = assay: Antimicrobial activity against Streptococcus pyogenes clinical isolate at 50 ug/disk incubated for 20 +/- 4 hrs by agar disk diffusion method; format: functional; conditions: read-out: DIZ
Method in brief: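 Plates of MH + 5% horse blood were swabbed with a 0.5 McFarland inoculum and received discs with 50 μg compound (from 5 g/L in DMSO) plus a 10 μL DMSO control disc. Incubation at 35 ± 2 °C aerobically with 5% CO2 for 20 ± 4 h, then zone diameters measured.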

[15] = test system: Mycobacteroides abscessus; assay: Antimicrobial activity against Mycobacterium abscessus clinical isolate by broth microdilution method; format: functional; method in brief: as §3
Escherichia coli [16] = assay: Antimicrobial activity against TolC deficient Escherichia coli BW25113 by agar disk diffusion method; format: functional
Proteus vulgaris = assay: Antimicrobial activity against Proteus vulgaris clinical isolate at 50 ug/disk incubated for 20 +/- 4 hrs by agar disk diffusion method; format: functional; conditions: read-out: DIZ; method in brief: as §2
Escherichia coli [17] = assay: Antimicrobial activity against ssrA-TolC deficient Escherichia coli BW25113 by agar disk diffusion method; format: functional
Pseudomonas aeruginosa = assay: Antimicrobial activity against Pseudomonas aeruginosa clinical isolate at 50 ug/disk incubated for 20 +/- 4 hrs by agar disk diffusion method; format: functional; conditions: read-out: DIZ; method in brief: as §2
Staphylococcus aureus [18] = assay: Antimicrobial activity against Staphylococcus aureus clinical isolate at 50 ug/disk incubated for 20 +/- 4 hrs by agar disk diffusion method; format: functional; conditions: read-out: DIZ; method in brief: as §2
Bacteroides fragilis = assay: Antimicrobial activity against Bacteroides fragilis ATCC 25285 at 50 ug/disk incubated for 20 +/- 4 hrs by agar disk diffusion method; format: functional; conditions: read-out: DIZ
Method in brief: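 Anaerobic disk diffusion: MH agar + 5% horse blood seeded from a 0.5 McFarland swab, with discs of 50 μg compound (10 μl of 5 g/L DMSO solution) and a DMSO control disc. Kept at 35 ± 2 °C under anaerobic conditions for 20 ± 4 h; inhibition diameters recorded.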

Clostridium perfringens = assay: Antimicrobial activity against Clostridium perfringens clinical isolate at 50 ug/disk incubated for 20 +/- 4 hrs by agar disk diffusion method; format: functional; conditions: read-out: DIZ
Method in brief: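 Agar disk diffusion on MH agar with 5% horse blood (MHF), surface-seeded by swab from a 0.5 McFarland inoculum (about 10^8 CFU/ml). Cellulose discs received 10 μl of a 5 g/L DMSO solution (50 μg). A DMSO-only disc served as control. Anaerobic incubation at 35 ± 2 °C for 20 ± 4 h; growth-inhibition diameter measured in mm.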

Listeria monocytogenes [19] = assay: Synergistic antimicrobial activity against Listeria monocytogenes clinical isolate assessed as DIZ at 50 ug/disk incubated for 20 +/- 4 hrs in presence of ofloxacin by agar disk diffusion method (reference value: 19 millimeter); format: functional; conditions: read-out: DIZ
Klebsiella pneumoniae = assay: Antimicrobial activity against Klebsiella pneumoniae clinical isolate at 50 ug/disk incubated for 20 +/- 4 hrs by agar disk diffusion method; format: functional; conditions: read-out: DIZ; method in brief: as §2
Enterococcus faecalis [20] = assay: Synergistic antimicrobial activity against Enterococcus faecalis ATCC 29212 assessed as DIZ at 50 ug/disk incubated for 20 +/- 4 hrs in presence of erythromycin by agar disk diffusion method (reference value: 20 millimeter); format: functional; conditions: read-out: DIZ
Escherichia coli [21] = assay: Antimicrobial activity against arfA-arfB TolC deficient Escherichia coli BW25113 by agar disk diffusion method; format: functional
Listeria monocytogenes [22] = assay: Antimicrobial activity against Listeria monocytogenes clinical isolate by broth microdilution method; format: functional; method in brief: as §3

`O=C(Nc1nnc(-c2ccc(C(F)(F)F)cc2)o1)c1cccc(Cl)c1` gave an IC50 (PC-3) of 17 µM, an IC50 (NCI-H727) of 10 µM and an IC50 (MDA-MB-231) of 23 µM. It also gave a zone of inhibition at 50 µg/disc (Staphylococcus aureus [1]) of 24 mm, an MIC (Staphylococcus aureus [2]) of 2 µg/mL (≈ 5.44 µM) and an MIC [3] of 0.0625 to 0.25 µg/mL (≈ 0.17 to 0.68 µM). The MIC [4] was 16 to 32 µg/mL (≈ 43.5 to 87 µM), the zone of inhibition at 10000 µM (Escherichia coli [5]) was 6 mm and the zone of inhibition at 50 µg/disc [6] was 9 mm. The zone of inhibition at 50 µg/disc (Enterobacter cloacae) was 6 mm, the zone of inhibition at 50 µg/disc (Escherichia coli [7]) was 6 mm and the zone of inhibition at 50 µg/disc (Enterococcus faecalis [8]) was 20 mm. The zone of inhibition at 50 µg/disc (Listeria monocytogenes [9]) was 33 mm, the MIC (Escherichia coli [10]) was > 128 µM and the zone of inhibition at 50 µg/disc (Escherichia coli [11]) was 6 mm. For the same compound, the zone of inhibition at 50 µg/disc [12] was 27 mm, the zone of inhibition at 50 µg/disc [13] was 23 mm and the IC50 [14] was > 25 µM. The zone of inhibition at 50 µg/disc (Enterococcus faecium) was 21 mm, the zone of inhibition at 50 µg/disc (Bacillus subtilis) was 24 mm and the zone of inhibition at 50 µg/disc (Streptococcus pyogenes) was 9 mm. The MIC [15] was 32 to 64 µg/mL (≈ 87 to 174 µM), the “diameter of the inhibition zone (DIZ)” value (Escherichia coli [16]) was 21.3 mm and the zone of inhibition at 50 µg/disc (Proteus vulgaris) was 6 mm. For the same compound, the “diameter of the inhibition zone (DIZ)” value (Escherichia coli [17]) was 22.3 mm, the zone of inhibition at 50 µg/disc (Pseudomonas aeruginosa) was 6 mm and the zone of inhibition at 50 µg/disc (Staphylococcus aureus [18]) was 28 mm. The zone of inhibition at 50 µg/disc (Bacteroides fragilis) was 11 mm, the zone of inhibition at 50 µg/disc (Clostridium perfringens) was 11 mm and the zone of inhibition at 50 µg/disc (Listeria monocytogenes [19]) was 29 mm. The zone of inhibition at 50 µg/disc (Klebsiella pneumoniae) was 6 mm, the zone of inhibition at 50 µg/disc (Enterococcus faecalis [20]) was 24 mm and the “diameter of the inhibition zone (DIZ)” value (Escherichia coli [21]) was 22.6 mm. For the same compound, the MIC (Listeria monocytogenes [22]) was 8 µg/mL (≈ 21.8 µM).
